According to ChEMBL document CHEMBL1135756, “Solid phase synthesis and evaluation of Tyr-Tic-Phe-Phe(p-NHCOCH(2)Br) ([Phe(p-bromoacetamide)(4)]TIPP), a potent affinity label for delta opioid receptors” (J Med Chem, 2002):
Non-standard residues stand in square brackets, D forms with d. Residues, ends and D or L forms follow the SMILES beside them. *: point of attachment. Phe(4-NH2) = Nc1ccc(C[C@H](N)C(=O)O)cc1; Tic = O=C(O)[C@@H]1Cc2ccccc2CN1; BrAc = O=C(CBr)*

Columns and labels:
Mu-type opioid receptor = Mu-type opioid receptor (Rattus norvegicus, UniProt P33535); assay: Inhibitory activity against Opioid receptor mu 1 using [3H]DAMGO
[1] = biological target: T1, Delta-type opioid receptor (Mus musculus, UniProt P32300); assay: Inhibitory activity against Opioid receptor delta 1 using [3H]DPDPE
Method in brief: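 Competition binding on membranes of CHO cells stably transfected with cloned δ opioid receptors, using [³H]DPDPE as radioligand under standard (equilibrium) conditions. IC50 is the mean ± SEM of 3–7 independent determinations.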

[2] = biological target: T1, Delta-type opioid receptor; assay: Binding affinity towards Opioid receptor delta 1
Method in brief: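 Competition binding against [³H]DPDPE on membranes of CHO cells stably transfected with cloned δ opioid receptors, under standard (equilibrium) conditions. The IC₅₀ is displacement of radioligand, averaged over 3–7 independent determinations ± SEM.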

[3] = biological target: Delta-type opioid receptor (Mus musculus) (UniProt P32300); assay: Inhibition of cyclic adenosine 3',5'-monophosphate (cAMP) formation by recombinant Opioid receptor delta 1 in adenylyl cyclase assay; type: functional; settings: concentration not given here
[4] = biological target: Kappa-type opioid receptor (Cavia porcellus, UniProt P41144); assay: Inhibitory activity against Opioid receptor kappa 1 using [3H]diprenorphine
Chain of Kappa-type opioid receptor (P41144 whole entry): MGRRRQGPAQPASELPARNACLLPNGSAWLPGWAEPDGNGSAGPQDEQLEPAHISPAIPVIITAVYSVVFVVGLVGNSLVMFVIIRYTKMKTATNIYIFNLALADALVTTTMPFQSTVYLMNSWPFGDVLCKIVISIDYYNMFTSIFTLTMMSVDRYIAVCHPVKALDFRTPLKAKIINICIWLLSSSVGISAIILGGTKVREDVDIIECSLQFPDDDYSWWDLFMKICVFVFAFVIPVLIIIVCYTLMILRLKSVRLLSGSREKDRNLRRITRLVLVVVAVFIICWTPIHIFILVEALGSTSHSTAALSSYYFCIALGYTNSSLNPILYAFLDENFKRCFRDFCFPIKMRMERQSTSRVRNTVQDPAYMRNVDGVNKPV

T1 sequence (P32300 whole entry): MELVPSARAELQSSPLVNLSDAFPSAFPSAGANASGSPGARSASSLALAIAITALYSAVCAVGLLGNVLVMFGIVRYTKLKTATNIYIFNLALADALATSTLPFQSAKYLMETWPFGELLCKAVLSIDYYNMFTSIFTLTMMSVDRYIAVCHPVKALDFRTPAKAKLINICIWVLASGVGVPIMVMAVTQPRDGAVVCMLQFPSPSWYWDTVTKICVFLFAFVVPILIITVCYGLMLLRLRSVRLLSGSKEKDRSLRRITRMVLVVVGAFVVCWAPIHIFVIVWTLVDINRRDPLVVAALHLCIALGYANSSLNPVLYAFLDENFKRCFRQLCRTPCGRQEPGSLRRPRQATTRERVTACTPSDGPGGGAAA
Chain of Mu-type opioid receptor (P33535 whole entry): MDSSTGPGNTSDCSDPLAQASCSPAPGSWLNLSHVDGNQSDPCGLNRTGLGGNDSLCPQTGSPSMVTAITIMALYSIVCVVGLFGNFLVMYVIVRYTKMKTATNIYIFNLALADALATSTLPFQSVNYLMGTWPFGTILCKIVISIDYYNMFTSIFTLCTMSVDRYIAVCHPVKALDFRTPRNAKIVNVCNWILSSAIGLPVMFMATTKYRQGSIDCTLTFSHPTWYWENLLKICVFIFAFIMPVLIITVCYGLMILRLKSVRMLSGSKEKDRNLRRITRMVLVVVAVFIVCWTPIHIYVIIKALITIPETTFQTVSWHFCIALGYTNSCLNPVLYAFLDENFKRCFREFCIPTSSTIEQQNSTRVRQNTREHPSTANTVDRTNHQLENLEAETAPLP
Chain of Delta-type opioid receptor (Mus musculus) (P32300 whole entry): as the sequence (P32300 whole entry) above

Row | SMILES | IC50 (Mu-type opioid receptor) [nM] | IC50 [1] [nM] | Ki [2] [nM] | inhibition [3] [%] | IC50 [4] [nM]
1 | Nc1ccc(C[C@H](NC(=O)[C@@H]2Cc3ccccc3CN2C(=O)[C@@H](N)Cc2ccc(O)cc2)C(=O)N[C@@H](Cc2ccccc2)C(=O)O)cc1 (H-Y[Tic][Phe(4-NH2)]F-OH) | > 10000 | 36.2 | – | – | –
2 | N[C@@H](Cc1ccc(O)cc1)C(=O)N1Cc2ccccc2C[C@H]1C(=O)N[C@@H](Cc1ccccc1)C(=O)N[C@@H](Cc1ccccc1)C(=O)O (H-Y[Tic]FF-OH) | 10000 | 14.1 | 1.22 | – | –
3 | N[C@@H](Cc1ccc(O)cc1)C(=O)N1Cc2ccccc2C[C@H]1C(=O)N[C@@H](Cc1ccccc1)C(=O)N[C@@H](Cc1ccc(NC(=O)CBr)cc1)C(=O)O (H-Y[Tic]F[Phe(4-NH2)](BrAc)-OH) | > 5390 | 5.4 | – | 65 | > 10000
4 | N[C@@H](Cc1ccc(O)cc1)C(=O)N1Cc2ccccc2C[C@H]1C(=O)N[C@@H](Cc1ccc(NC(=O)CBr)cc1)C(=O)N[C@@H](Cc1ccccc1)C(=O)O (H-Y[Tic][Phe(4-NH2)](BrAc)F-OH) | > 10000 | 65 | – | – | –
5 | Nc1ccc(C[C@H](NC(=O)[C@H](Cc2ccccc2)NC(=O)[C@@H]2Cc3ccccc3CN2C(=O)[C@@H](N)Cc2ccc(O)cc2)C(=O)O)cc1 (H-Y[Tic]F[Phe(4-NH2)]-OH) | > 10000 | 19.9 | – | – | > 10000
